# Reference: ChEMBL document CHEMBL1138485, “Discovery of inducible nitric oxide synthase (iNOS) inhibitor development candidate KD7332, part 1: Identification of a novel, potent, and selective series of quinolinone iNOS dimerization inhibitors that are orally active in rodent pain models” (J Med Chem, 2009)
# Legend:
# [1] = target: Nitric oxide synthase, inducible (Homo sapiens, UniProt P35228); test: Inhibition of human iNOS expressed in HEK293 cells assessed as NO production by transient transfection assay; format: cell-based
# Sequence of Nitric oxide synthase, inducible (P35228 whole entry): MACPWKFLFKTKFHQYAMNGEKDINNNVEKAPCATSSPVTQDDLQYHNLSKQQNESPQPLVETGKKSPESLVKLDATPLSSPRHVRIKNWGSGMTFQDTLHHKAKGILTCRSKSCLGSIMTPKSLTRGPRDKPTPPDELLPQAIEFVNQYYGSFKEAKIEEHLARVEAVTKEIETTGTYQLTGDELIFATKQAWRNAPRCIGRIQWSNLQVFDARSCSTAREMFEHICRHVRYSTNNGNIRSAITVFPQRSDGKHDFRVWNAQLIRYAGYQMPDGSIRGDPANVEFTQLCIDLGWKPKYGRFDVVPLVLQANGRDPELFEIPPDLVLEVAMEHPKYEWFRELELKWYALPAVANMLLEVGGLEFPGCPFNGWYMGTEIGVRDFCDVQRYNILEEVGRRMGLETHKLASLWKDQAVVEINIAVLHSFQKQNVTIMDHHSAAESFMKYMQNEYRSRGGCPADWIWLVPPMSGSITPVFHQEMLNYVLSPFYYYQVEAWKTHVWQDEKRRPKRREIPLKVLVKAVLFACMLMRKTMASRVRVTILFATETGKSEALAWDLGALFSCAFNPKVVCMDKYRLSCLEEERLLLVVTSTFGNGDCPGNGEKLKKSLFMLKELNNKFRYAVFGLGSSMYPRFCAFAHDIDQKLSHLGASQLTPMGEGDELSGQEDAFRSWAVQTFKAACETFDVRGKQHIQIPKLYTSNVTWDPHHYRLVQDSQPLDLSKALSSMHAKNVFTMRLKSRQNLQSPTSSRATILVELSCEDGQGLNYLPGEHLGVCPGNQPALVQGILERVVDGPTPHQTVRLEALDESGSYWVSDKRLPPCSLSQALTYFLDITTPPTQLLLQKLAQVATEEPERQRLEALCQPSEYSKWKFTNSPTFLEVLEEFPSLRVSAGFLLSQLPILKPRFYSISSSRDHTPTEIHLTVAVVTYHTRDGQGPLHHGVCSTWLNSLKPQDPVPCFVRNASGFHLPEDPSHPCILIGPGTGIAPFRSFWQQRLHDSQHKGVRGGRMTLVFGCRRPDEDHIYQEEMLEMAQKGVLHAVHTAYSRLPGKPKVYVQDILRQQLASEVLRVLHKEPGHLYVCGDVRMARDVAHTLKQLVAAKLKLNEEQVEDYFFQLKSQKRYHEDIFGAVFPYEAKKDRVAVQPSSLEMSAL
# Procedure, shortened: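 HEK293 cells grown to ~70% confluence in DMEM/10% FBS with pen/strep. Cells transiently transfected with 10 µg human or murine iNOS plasmid (Fugene 6), 4 h at 37 °C, 10% CO2. Trypsinized, plated at 5 × 10⁵ cells/mL and dosed at once; 1400W 100 µM final as positive control. After 18 h, NO read as DAN fluorescence (10 µg/mL, 20 min RT, then NaOH). EC50 from 3 runs, 10-point curves, n = 8/point.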
# Nitric oxide synthase 3 = target: T1, Nitric oxide synthase 3 (Homo sapiens, UniProt P29474); test: Inhibition of human eNOS expressed in HEK293 cells assessed as NO production by transient transfection assay; format: cell-based
# T1 sequence (P29474 whole entry): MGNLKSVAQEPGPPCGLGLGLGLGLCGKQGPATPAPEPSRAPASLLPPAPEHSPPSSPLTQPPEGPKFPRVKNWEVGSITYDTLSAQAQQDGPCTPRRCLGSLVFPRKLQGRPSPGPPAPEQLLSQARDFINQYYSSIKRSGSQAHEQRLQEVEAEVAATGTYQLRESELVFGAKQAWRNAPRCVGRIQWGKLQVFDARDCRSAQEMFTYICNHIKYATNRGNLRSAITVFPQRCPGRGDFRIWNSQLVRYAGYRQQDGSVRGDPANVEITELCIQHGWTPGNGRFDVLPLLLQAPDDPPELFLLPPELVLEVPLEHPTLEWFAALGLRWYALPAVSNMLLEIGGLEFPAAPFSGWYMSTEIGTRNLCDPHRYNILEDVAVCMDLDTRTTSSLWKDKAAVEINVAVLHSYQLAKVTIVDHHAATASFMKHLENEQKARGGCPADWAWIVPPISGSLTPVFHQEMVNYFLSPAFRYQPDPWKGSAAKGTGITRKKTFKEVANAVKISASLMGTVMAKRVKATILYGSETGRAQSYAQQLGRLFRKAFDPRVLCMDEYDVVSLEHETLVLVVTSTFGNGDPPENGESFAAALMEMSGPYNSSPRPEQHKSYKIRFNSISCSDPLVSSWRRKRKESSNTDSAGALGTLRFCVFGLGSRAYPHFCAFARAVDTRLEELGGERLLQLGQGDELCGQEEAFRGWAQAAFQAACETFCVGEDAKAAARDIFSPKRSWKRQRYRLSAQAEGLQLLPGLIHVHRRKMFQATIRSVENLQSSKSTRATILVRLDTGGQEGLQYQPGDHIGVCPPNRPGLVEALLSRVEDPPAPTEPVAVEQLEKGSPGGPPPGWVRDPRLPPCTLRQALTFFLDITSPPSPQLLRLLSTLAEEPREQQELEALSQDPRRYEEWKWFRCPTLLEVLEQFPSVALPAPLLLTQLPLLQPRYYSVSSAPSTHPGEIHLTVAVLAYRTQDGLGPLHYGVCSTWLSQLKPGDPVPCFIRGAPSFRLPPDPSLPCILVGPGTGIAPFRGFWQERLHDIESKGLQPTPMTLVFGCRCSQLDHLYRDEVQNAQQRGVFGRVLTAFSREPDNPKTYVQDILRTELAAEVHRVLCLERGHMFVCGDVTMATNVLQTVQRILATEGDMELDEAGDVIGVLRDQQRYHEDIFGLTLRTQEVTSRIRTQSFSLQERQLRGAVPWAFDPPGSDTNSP
# Procedure, shortened: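 HEK293 cells grown to ~70% confluence in DMEM/10% FBS with pen/strep, transfected with 15 µg human eNOS plasmid plus Fugene 6 (3:1 µL:µg), 4 h at 37 °C, 10% CO2. Cells replated at 5 × 10⁵/mL, compound added at once, 24 h incubation, then A23187 (83 nM final). After 18 h, NO read by DAN fluorescence.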
# Nitric oxide synthase 1 = Nitric oxide synthase 1 (Homo sapiens, UniProt P29475); test: Inhibition of human nNOS expressed in HEK293 cells assessed as NO production by transient transfection assay; format: cell-based
# Sequence of Nitric oxide synthase 1 (P29475 whole entry): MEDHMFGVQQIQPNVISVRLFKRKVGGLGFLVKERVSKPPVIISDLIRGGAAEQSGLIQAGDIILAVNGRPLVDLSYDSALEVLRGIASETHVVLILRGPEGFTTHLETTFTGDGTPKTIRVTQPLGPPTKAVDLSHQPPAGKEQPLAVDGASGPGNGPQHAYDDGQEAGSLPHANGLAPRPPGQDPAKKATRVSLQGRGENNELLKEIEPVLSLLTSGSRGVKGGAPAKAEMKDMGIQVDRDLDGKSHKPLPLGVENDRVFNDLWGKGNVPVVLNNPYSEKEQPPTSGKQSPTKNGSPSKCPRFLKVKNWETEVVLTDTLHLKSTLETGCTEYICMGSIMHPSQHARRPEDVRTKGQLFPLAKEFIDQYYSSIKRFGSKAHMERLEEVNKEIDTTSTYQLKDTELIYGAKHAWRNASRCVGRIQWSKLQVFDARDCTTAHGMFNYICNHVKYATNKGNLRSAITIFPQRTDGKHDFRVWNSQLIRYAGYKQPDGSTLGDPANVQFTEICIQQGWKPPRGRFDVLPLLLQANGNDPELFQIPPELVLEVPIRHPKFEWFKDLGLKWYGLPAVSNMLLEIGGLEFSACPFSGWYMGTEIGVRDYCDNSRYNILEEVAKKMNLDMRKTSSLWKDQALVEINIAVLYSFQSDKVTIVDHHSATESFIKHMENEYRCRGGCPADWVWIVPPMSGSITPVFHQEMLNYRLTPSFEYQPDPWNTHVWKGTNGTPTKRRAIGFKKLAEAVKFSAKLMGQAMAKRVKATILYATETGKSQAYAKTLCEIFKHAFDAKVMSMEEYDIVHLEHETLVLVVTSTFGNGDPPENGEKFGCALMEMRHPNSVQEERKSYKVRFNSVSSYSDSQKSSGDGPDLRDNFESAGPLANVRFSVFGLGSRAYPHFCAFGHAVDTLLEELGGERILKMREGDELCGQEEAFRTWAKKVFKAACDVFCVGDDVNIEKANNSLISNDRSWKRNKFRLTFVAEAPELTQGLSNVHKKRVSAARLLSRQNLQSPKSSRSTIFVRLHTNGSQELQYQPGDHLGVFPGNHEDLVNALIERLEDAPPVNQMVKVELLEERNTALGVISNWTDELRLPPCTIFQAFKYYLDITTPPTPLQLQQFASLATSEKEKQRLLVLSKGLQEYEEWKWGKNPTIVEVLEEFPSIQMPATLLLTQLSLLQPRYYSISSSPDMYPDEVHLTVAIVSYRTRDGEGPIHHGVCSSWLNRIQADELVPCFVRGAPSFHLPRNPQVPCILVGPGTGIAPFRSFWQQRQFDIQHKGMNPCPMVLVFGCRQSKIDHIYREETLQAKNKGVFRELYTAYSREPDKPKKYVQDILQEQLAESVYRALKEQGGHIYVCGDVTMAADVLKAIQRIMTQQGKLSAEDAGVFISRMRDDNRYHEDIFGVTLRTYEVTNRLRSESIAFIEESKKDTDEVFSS
# Mus musculus = test: Reduction of plasma nitrate level in LPS-challenged BALB/c mouse at 30 mg/kg, po; format: functional; set-up: scale not given: the % may be the effect or the level left
# Procedure, shortened: (§1)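 Male Balb/c mice were dosed by oral gavage (90% PEG/5% Tween 80/5% PVP + 90% CMC (0.5% w/v)) at t = 0 h, 30 mg/kg for single-dose lines. LPS 10 mg/kg ip in 0.9% NaCl followed immediately. At 6 h, EDTA plasma was taken for nitrate and drug levels. Nitrate reduction is relative to vehicle; ED50 came from full oral dose-response.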
# [2] = Drug level in LPS-challenged BALB/c mouse plasma at 30 mg/kg, po after 6 hrs; format: ADME, organism-based; set-up: dose 30 mg/kg, route oral; procedure, shortened: as §1
# Cytochrome P450 1A2 = target: T2, Cytochrome P450 1A2 (Homo sapiens, UniProt P05177); test: Inhibition of CYP1A2; format: ADME
# T2 sequence (P05177 whole entry): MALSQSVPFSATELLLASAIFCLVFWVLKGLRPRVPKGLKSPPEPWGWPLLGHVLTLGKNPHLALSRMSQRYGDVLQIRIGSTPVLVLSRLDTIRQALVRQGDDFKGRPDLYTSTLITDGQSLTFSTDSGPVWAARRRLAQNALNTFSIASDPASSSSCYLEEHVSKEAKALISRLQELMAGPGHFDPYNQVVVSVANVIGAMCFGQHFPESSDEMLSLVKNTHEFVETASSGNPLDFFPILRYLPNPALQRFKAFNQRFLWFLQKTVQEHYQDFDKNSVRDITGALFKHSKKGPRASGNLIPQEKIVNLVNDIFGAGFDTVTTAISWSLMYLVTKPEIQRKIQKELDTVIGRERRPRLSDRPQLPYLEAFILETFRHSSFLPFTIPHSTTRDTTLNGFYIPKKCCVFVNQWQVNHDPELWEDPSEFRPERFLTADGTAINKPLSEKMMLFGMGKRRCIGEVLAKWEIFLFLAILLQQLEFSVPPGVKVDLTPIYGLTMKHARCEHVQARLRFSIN
# Cytochrome P450 3A4 = Cytochrome P450 3A4 (Homo sapiens, UniProt P08684); test: Inhibition of CYP3A4; format: ADME
# Sequence of Cytochrome P450 3A4 (P08684 whole entry): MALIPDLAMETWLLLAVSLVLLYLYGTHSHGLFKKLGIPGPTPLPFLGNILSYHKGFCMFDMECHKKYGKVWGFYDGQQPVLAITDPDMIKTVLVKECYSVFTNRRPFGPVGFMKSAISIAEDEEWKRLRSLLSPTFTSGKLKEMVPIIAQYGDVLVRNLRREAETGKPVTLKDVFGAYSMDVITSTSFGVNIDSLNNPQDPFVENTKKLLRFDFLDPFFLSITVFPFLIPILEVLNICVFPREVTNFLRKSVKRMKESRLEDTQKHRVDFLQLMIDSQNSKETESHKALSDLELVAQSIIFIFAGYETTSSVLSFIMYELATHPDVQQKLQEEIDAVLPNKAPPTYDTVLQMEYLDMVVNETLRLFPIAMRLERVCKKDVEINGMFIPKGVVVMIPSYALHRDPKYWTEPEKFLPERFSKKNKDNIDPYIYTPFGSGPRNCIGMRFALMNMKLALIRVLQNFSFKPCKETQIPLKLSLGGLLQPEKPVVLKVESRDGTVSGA
# Cytochrome P450 2D6 = Cytochrome P450 2D6 (Homo sapiens, UniProt P10635); test: Inhibition of CYP2D6; format: ADME
# Sequence of Cytochrome P450 2D6 (P10635 whole entry): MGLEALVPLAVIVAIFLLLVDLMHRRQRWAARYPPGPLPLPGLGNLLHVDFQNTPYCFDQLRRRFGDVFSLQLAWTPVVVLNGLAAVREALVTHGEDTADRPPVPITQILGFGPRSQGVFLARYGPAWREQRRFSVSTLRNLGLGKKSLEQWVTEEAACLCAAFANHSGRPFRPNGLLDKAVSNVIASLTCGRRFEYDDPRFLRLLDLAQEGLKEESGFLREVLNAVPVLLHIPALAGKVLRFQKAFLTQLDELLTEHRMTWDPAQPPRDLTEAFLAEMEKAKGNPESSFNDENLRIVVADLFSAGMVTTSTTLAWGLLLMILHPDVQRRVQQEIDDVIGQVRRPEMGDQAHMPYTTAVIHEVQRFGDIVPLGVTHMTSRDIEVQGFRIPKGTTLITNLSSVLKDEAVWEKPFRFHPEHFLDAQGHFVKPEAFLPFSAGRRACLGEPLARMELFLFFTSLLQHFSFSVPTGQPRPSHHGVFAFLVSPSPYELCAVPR
# Cytochrome P450 2C19 = Cytochrome P450 2C19 (Homo sapiens, UniProt P33261); test: Inhibition of CYP2C19; format: ADME
# Sequence of Cytochrome P450 2C19 (P33261 whole entry): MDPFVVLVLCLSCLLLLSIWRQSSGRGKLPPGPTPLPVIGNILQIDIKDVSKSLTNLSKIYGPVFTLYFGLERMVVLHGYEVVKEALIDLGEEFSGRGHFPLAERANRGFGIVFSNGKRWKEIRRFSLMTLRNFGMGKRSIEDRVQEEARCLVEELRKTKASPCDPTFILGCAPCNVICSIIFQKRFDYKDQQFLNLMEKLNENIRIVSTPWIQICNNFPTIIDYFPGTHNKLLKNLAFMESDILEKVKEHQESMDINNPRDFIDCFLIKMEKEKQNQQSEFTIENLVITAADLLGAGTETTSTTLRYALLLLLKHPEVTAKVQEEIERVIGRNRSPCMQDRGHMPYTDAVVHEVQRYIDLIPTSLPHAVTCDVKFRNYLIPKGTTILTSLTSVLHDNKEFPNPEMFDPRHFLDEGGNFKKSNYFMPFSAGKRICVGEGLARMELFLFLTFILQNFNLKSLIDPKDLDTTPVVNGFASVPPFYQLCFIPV
SMILES,EC50 [1],EC50 (Nitric oxide synthase 3),EC50 (Nitric oxide synthase 1),Activity (Mus musculus),concentration at 6 h [2],EC50 (Cytochrome P450 1A2),EC50 (Cytochrome P450 3A4),EC50 (Cytochrome P450 2D6),EC50 (Cytochrome P450 2C19)
Cc1ncsc1C(=O)N(Cc1cc(=O)[nH]c2c(F)c(F)ccc12)c1cccc(Cl)c1,0.002 µM,3 µM,0.12 µM,62%,8 ng/mL,52 µM,4.9 µM,> 100 µM,19 µM
CC(C)C(=O)N(Cc1cc(=O)[nH]c2c(F)cccc12)c1cccc(Cl)c1,0.16 µM,> 100 µM,2.9 µM,6%,21 ng/mL,> 100 µM,7.6 µM,> 100 µM,42 µM
Cc1ncsc1C(=O)N(Cc1c[n+]([O-])cc2c(F)c(F)ccc12)c1cccc(Cl)c1,0.019 µM,34 µM,3.2 µM,10%,20 ng/mL,> 100 µM,1.8 µM,> 100 µM,93 µM
Cn1cncc1C(=O)N(Cc1cc(=O)[nH]c2c(F)c(F)ccc12)c1cccc(Cl)c1,0.003 µM,0.42 µM,0.07 µM,95%,18 ng/mL,95 µM,1.4 µM,21 µM,11 µM
Cc1ncsc1C(=O)N(Cc1cc(=O)[nH]c2c(F)cccc12)c1cccc(Cl)c1,0.011 µM,26 µM,2.3 µM,90%,77 ng/mL,> 100 µM,7 µM,> 100 µM,13 µM
CC1=C(C(=O)N(Cc2cc(=O)[nH]c3c(F)c(F)ccc23)c2cccc(Cl)c2)CNCC1,0.011 µM,2.5 µM,0.29 µM,95%,63 ng/mL,> 100 µM,3.4 µM,> 100 µM,30 µM
